According to ChEMBL document CHEMBL3351885, “Putative kappa opioid heteromers as targets for developing analgesics free of adverse effects” (J Med Chem, 2014):
Activity calls are given as the source filed them.

What was measured:
[1] = biological target: T1, Opioid receptors; delta & kappa (Homo sapiens) (UniProt P41145+P41143); assay: Agonist activity at human delta-kappa opioid receptor expressed in HEK293 cells assessed as induction of intracellular calcium release by FLIPR assay; format: functional, cell-based
Procedure, shortened: (§1)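 HEK293 cells stably carrying chimeric Δ6-Gαqi-myr, transiently transfected with one or two opioid receptor cDNAs (200 ng/20000 cells, Lipofectamine 2000). Cells were reseeded at 24 h and assayed 48 h post-transfection with a FLIPR Ca2+ kit. Fluorescence was read for 90 s after ligand addition to build concentration-response curves; mean ± SEM, n = 3−5.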

[2] = biological target: Opioid receptors; mu & delta (Homo sapiens) (UniProt P41143+P35372); assay: Agonist activity at human mu-delta opioid receptor expressed in HEK293 cells assessed as induction of intracellular calcium release by FLIPR assay; format: functional, cell-based; procedure, shortened: as §1
Mus musculus [3] = assay: Antinociceptive effect in intrathecally dosed ICR-CD1 mouse assessed as peak time for antinociceptive effect by tail flick test; format: functional
Procedure, shortened: (§2)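 Peak time in the mouse tail-flick test was set by measuring antinociception at 5, 10, 20, 30 and 60 min after dosing; latency cutoff 10 s; response expressed as %MPE.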

Mus musculus [4] = assay: Antinociceptive effect in intracerebroventricularly dosed ICR-CD1 mouse by tail flick test; format: functional
Procedure, shortened: (§3)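 Male ICR-CD1 mice, 17−25 g. Tail-flick latency was taken before dosing and at the compound's peak time, with a 10 s cutoff. Response was expressed as %MPE = (test − control)/(10 − control) × 100. Three groups of 8−10 mice per dose-response curve, each mouse used once. ED50 with 95% CI came from nonlinear regression.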

Mus musculus [5] = assay: Antinociceptive effect in intrathecally dosed ICR-CD1 mouse by tail flick test; format: functional; procedure, shortened: as §3
Mus musculus [6] = assay: Antinociceptive effect in intrathecally dosed ICR-CD1 mouse assessed as drug tolerance development measured after 25 hrs by tail flick test; format: functional, organism-based
Procedure, shortened: (§4)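 Acute tolerance: the highest (ED80−90) dose of the day-1 dose-response curve was given again 24 h later to the same mice in the tail-flick test. No significant difference between days was scored as no tolerance.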

Mus musculus [7] = assay: Antinociceptive effect in sc dosed ICR-CD1 mouse by tail flick test; format: functional; procedure, shortened: as §3
Mus musculus [8] = assay: Antinociceptive effect in orally dosed ICR-CD1 mouse by tail flick test; format: functional; conditions: po; procedure, shortened: as §3
[9] = biological target: Mu-type opioid receptor (Homo sapiens) (UniProt P35372); assay: Agonist activity at human mu opioid receptor expressed in HEK293 cells assessed as induction of beta-arrestin 2 recruitment incubated for 60 mins by fluorescent microscopy; format: cell-based
Procedure, shortened: (§5)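 HEK293 cells were transiently transfected with single or paired opioid receptors, replated on chamber slides after 24 h and left overnight. Ligands in serum-free medium were applied for 60 min at 37 °C. Cells were fixed in 4% paraformaldehyde, then stained with goat anti-β-arrestin2 (1 μg/mL, 4 °C overnight), fluorescent anti-goat secondary (30 min, RT) and DAPI. A brighter membrane on fluorescence microscopy scored as recruitment.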

[10] = biological target: T1, Opioid receptors; delta & kappa (Homo sapiens); assay: Agonist activity at human kappa-delta opioid receptor expressed in HEK293 cells assessed as induction of beta-arrestin 2 recruitment incubated for 60 mins by fluorescent microscopy; format: cell-based; procedure, shortened: as §5
Mus musculus [11] = assay: Antinociceptive effect in intracerebroventricularly dosed ICR-CD1 mouse assessed as peak time for antinociceptive effect by tail flick test; format: functional; procedure, shortened: as §2
[12] = biological target: Delta-type opioid receptor (Homo sapiens) (UniProt P41143); assay: Agonist activity at human delta opioid receptor expressed in HEK293 cells assessed as induction of beta-arrestin 2 recruitment incubated for 60 mins by fluorescent microscopy; format: cell-based; procedure, shortened: as §5
Mus musculus [13] = assay: Physical dependence in ICR-CD1 mouse assessed as induction of jumps over 10 mins period at 2.5 to 10 mg/kg, sc dosed three times daily for 4 days and 10 mg/kg, sc on day 5 followed 3 hrs later by single 10 mg/kg, sc naloxone; format: organism-based; conditions: in vivo
Procedure, shortened: (§6)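 Mice received sc drug three times daily for 4 days (2.5−10 mg/kg), then 10 mg/kg on day 5, with sc naloxone 3 h later. Jumps were counted over 10 min. A morphine group served as control.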

Mus musculus [14] = assay: Induction of aversion in ICR-CD1 mouse at 0.3 to 10 mg/kg, sc by conditioned place preference assay; format: organism-based; parameters: dose 0.3-10 mg/kg, route subcutaneous; conditions: in vivo
Procedure, shortened: (§7)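 Two-chamber place conditioning with rod versus mesh floors. Bias was taken in a 20 min free-exploration pretest, and groups were counterbalanced. Drug or vehicle (saline with 1% DMSO) was paired with one chamber and saline with the other, injected sc 20 min before 30 min confinement. Four drug and four saline sessions alternated daily. Tests of 20 min came after the 4th and 8th sessions. Score = change in CS+ time from pretest; Bonferroni t test against vehicle.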

Mus musculus [15] = assay: Rewarding effect in ICR-CD1 mouse at 0.3 to 10 mg/kg, sc by conditioned place preference assay; format: functional, organism-based; procedure, shortened: as §7
Mus musculus [16] = assay: Antinociceptive effect in intrathecally dosed ICR-CD1 mouse co-treated with mu opioid receptor antagonist beta-FNA by tail flick test; format: functional, organism-based
[17] = biological target: Kappa-type opioid receptor (Homo sapiens) (UniProt P41145); assay: Agonist activity at human kappa opioid receptor expressed in HEK293 cells assessed as induction of intracellular calcium release by FLIPR assay; format: functional, cell-based; procedure, shortened: as §1
[18] = biological target: T2, Opioid receptors; mu & kappa (Homo sapiens) (UniProt P41145+P35372); assay: Agonist activity at human mu-kappa opioid receptor expressed in HEK293 cells assessed as induction of intracellular calcium release by FLIPR assay; format: functional, cell-based; procedure, shortened: as §1
[19] = biological target: Delta-type opioid receptor (Homo sapiens) (UniProt P41143); assay: Agonist activity at human delta opioid receptor expressed in HEK293 cells assessed as induction of intracellular calcium release by FLIPR assay; format: functional, cell-based; procedure, shortened: as §1
Mus musculus [20] = assay: Antinociceptive effect in sc dosed ICR-CD1 mouse by tail flick test relative to morphine; format: functional
Mus musculus [21] = assay: Antinociceptive effect in intracerebroventricularly dosed ICR-CD1 mouse assessed as drug tolerance development measured after 25 hrs by tail flick test; format: functional, organism-based; procedure, shortened: as §4
Mus musculus [22] = assay: Antinociceptive effect in intrathecally dosed ICR-CD1 mouse co-treated with delta opioid receptor antagonist NTB by tail flick test; format: functional, organism-based
Mus musculus [23] = assay: Antinociceptive effect in intrathecally dosed ICR-CD1 mouse co-treated with kappa opioid receptor antagonist norB-NI by tail flick test; format: functional, organism-based
Mus musculus [24] = assay: Physical dependence in ICR-CD1 mouse assessed as induction of jumps over 10 mins period at 2.5 to 10 mg/kg, sc dosed three times daily for 4 days and 10 mg/kg, sc on day 5 followed 3 hrs later by single 50 mg/kg, sc naloxone; format: organism-based; conditions: in vivo; procedure, shortened: as §6
[25] = biological target: Kappa-type opioid receptor (Homo sapiens) (UniProt P41145); assay: Agonist activity at human kappa opioid receptor expressed in HEK293 cells assessed as induction of beta-arrestin 2 recruitment incubated for 60 mins by fluorescent microscopy; format: cell-based; procedure, shortened: as §5
[26] = biological target: T2, Opioid receptors; mu & kappa (Homo sapiens); assay: Agonist activity at human mu-kappa opioid receptor expressed in HEK293 cells assessed as induction of beta-arrestin 2 recruitment incubated for 60 mins by fluorescent microscopy; format: cell-based; procedure, shortened: as §5
Mus musculus [27] = assay: Ratio of antinociceptive effect in intrathecally dosed ICR-CD1 mouse in presence of 500 nmol naloxone to antinociceptive effect in intrathecally dosed ICR-CD1 mouse in absence of 500 nmol naloxone; format: functional
Mus musculus [28] = assay: Rewarding effect in ICR-CD1 mouse at 0.3 to 10 mg/kg, sc in presence of naloxone by conditioned place preference assay; format: functional, organism-based
Mus musculus [29] = assay: Antinociceptive effect in ICR-CD1 mouse dosed intrathecally twice on day 1 and day 2 followed by injection with same dose on day 3 by tail flick test; format: functional
[30] = biological target: Mu-type opioid receptor (Homo sapiens) (UniProt P35372); assay: Agonist activity at human mu opioid receptor expressed in HEK293 cells assessed as induction of intracellular calcium release by FLIPR assay; format: functional, cell-based; procedure, shortened: as §1
Mus musculus [31] = assay: Potency ratio, ratio,of ED50 for antinociceptive effect in intracerebroventricularly dosed ICR-CD1 mouse to ED50 for intrathecally dosed ICR-CD1 mouse by tail flick test; format: functional
Mus musculus [32] = assay: Induction of aversion in ICR-CD1 mouse at 0.1 to 1 mg/kg, sc by conditioned place preference assay; format: organism-based; parameters: dose 0.1-1 mg/kg, route subcutaneous; conditions: in vivo; procedure, shortened: as §7

Kappa-type opioid receptor (Homo sapiens), sequence (P41145 whole entry): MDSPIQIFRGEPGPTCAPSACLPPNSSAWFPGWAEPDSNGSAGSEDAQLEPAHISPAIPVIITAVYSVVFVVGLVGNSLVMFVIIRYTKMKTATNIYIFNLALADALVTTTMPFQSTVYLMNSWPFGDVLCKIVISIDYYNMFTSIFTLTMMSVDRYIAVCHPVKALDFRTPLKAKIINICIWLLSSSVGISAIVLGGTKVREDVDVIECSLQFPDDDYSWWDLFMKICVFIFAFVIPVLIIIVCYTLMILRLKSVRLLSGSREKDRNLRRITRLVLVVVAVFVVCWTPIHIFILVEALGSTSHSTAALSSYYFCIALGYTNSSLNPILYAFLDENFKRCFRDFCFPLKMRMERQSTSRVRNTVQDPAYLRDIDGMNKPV
T1 sequence (P41143 whole entry, looked up): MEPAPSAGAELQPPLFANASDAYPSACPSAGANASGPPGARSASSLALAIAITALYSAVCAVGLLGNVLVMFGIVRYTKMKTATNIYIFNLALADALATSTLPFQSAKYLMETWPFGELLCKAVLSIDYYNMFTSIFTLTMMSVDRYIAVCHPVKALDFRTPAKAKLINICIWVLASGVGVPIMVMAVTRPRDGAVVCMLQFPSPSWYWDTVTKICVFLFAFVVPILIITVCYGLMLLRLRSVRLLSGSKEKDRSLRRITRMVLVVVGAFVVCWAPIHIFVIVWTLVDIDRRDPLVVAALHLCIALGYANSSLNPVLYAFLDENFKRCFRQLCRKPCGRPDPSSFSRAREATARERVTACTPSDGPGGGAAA
T1 sequence (P41145 whole entry, looked up): as the sequence (P41145 whole entry) above
Delta-type opioid receptor (Homo sapiens), sequence (P41143 whole entry): as the sequence (P41143 whole entry, looked up) above
T2 sequence (P35372 whole entry, looked up): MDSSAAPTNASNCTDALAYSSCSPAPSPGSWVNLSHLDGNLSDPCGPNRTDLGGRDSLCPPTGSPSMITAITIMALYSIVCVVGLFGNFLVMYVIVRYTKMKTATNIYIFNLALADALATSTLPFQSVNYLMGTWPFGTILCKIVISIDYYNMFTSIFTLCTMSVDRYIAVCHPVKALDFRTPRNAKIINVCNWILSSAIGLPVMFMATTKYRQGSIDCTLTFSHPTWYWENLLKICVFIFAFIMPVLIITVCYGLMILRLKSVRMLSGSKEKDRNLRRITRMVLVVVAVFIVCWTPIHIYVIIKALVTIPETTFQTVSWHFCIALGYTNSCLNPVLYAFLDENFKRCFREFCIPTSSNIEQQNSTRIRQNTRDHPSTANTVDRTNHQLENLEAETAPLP
T2 sequence (P41145 whole entry, looked up): as the sequence (P41145 whole entry) above
Mu-type opioid receptor (Homo sapiens), sequence (P35372 whole entry): as the sequence (P35372 whole entry, looked up) above
Opioid receptors; mu & delta (Homo sapiens), sequence (P35372 whole entry, looked up): as above
Opioid receptors; mu & delta (Homo sapiens), sequence (P41143 whole entry, looked up): as the sequence (P41143 whole entry, looked up) above

Compound	Activity [1]	Activity [2]	Time (Mus musculus [3]) [min]	MPE (Mus musculus [4]) [%]	ED50 (Mus musculus [5]) [pmol]	Activity (Mus musculus [6])	Time (Mus musculus [11]) [min]	Activity [17]	Activity [18]	Activity [19]	Activity (Mus musculus [21])	ED50 (Mus musculus [4]) [pmol]	Activity [30]	Ratio ED50 (Mus musculus [31])	MPE (Mus musculus [5]) [%]	also measured
O=C(N[C@@H]1CC[C@@]2(O)[C@H]3Cc4ccc(O)c5c4[C@@]2(CCN3CC2CC2)[C@H]1O5)c1cc2cc(F)ccc2[nH]1	inactive	Active	10	<60	295	inactive										
CN1CC[C@]23c4c5ccc(O)c4O[C@H]2[C@@H](O)C=C[C@H]3[C@H]1C5 [MORPHINE]																ED50 (Mus musculus [7]): 7.8 mg/kg; ED50 (Mus musculus [8]): 2.51 mg/kg
O=C(N[C@@H]1CC[C@@]2(O)[C@H]3Cc4ccc(O)c5c4[C@@]2(CCN3CC2CC2)[C@H]1O5)c1cc2ccccc2[nH]1	Active	Active	10		21.27	Active	10	Active	Active	Active	Active	1252.2	Active	59		Activity [9]: Active; Activity [10]: inactive; Activity [12]: Active; Activity (Mus musculus [13]): Non-toxic; Activity (Mus musculus [14]): Non-toxic; Activity (Mus musculus [15]): Dose-dependent effect; ED50 (Mus musculus [7]): 0.97 mg/kg; Activity (Mus musculus [16]): Active; Ratio ED50 (Mus musculus [20]): 9; Activity (Mus musculus [22]): Active; Activity (Mus musculus [23]): Active; Activity (Mus musculus [24]): Non-toxic; ED50 (Mus musculus [8]): 9.08 mg/kg; Activity [25]: Active; Activity [26]: inactive; Ratio (Mus musculus [27]): 15; Activity (Mus musculus [28]): inactive; ED50 (Mus musculus [29]): 29.47 pmol
Cn1c(C(=O)N[C@@H]2CC[C@@]3(O)[C@H]4Cc5ccc(O)c6c5[C@@]3(CCN4CC3CC3)[C@H]2O6)cc2ccccc21	Active	Active	10		23.06	Active	10	Active	Active	Active	Active	550.4	Active	24		
COC(=O)[C@@H]1C[C@H](OC(C)=O)C(=O)[C@H]2[C@@]1(C)CC[C@H]1C(=O)O[C@H](c3ccoc3)C[C@]21C [SALVINORIN A]																Activity (Mus musculus [32]): Toxic
O=C(N[C@@H]1CC[C@@]2(O)[C@H]3Cc4ccc(O)c5c4[C@@]2(CCN3CC2CC2)[C@H]1O5)c1ccc2[nH]ccc2c1	Active		20	<60					Active						<60	
O=C(N[C@@H]1CC[C@@]2(O)[C@H]3Cc4ccc(O)c5c4[C@@]2(CCN3CC2CC2)[C@H]1O5)c1cc2cc(Cl)ccc2[nH]1	Active		20	<60					Active						<60	
O=C(N[C@@H]1CC[C@@]2(O)[C@H]3Cc4ccc(O)c5c4[C@@]2(CCN3CC2CC2)[C@H]1O5)c1cc2ccccc2o1	Active	Active	10		191.9	Active	10	Active	Active	Active	Active	580.8	Active	3		
O=C(N[C@@H]1CC[C@@]2(O)[C@H]3Cc4ccc(O)c5c4[C@@]2(CCN3CC2CC2)[C@H]1O5)c1cc2ccccc2s1	Active	Active	20	<60				Active	Active	Active			Active		<60	
O=C(N[C@@H]1CC[C@@]2(O)[C@H]3Cc4ccc(O)c5c4[C@@]2(CCN3CC2CC2)[C@H]1O5)c1c[nH]c2ccccc12	Active		20	<60	29.39	Active			Active							
